Key:
Assay type in all cases: ADME, organism-based
[1] = AUC(0 to infinity) in Sprague-Dawley rat at 5 mg/kg, iv by LC-MS/MS analysis; design: dose 5 mg/kg, route intravenous, time infinity; details: plasma
Method in brief: (§1)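 Male Sprague-Dawley rats (n = 5) given the homodisulfide intravenously at 5 mg/kg. Blood collected up to 7 days into heparin/NEM tubes. Plasma analyzed by LC-MS/MS for both monomer and dimer. Noncompartmental AUC, Cl and Vd calculated. Mean ± S.D.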

[2] = Elimination half life in Sprague-Dawley rat at 5 mg/kg, iv by LC-MS/MS analysis; design: dose 5 mg/kg, route intravenous; details: in vivo, read-out: beta t1/2 (converted)
Method in brief: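 Male Sprague-Dawley rats received a single IV dose of either 10 mg/kg parent drug (n = 6) or 5 mg/kg homodisulfide (n = 5), in 50 mM HEPES-buffered saline, pH 7.4. Blood was collected into NEM-containing heparinized tubes for up to 7 days. Parent drug and homodisulfide in plasma were quantified by LC-MS/MS. Terminal t1/2β was calculated as 0.693/λz.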

[3] = Tmax in Sprague-Dawley rat at 5 mg/kg, iv by LC-MS/MS analysis; design: dose 5 mg/kg, route intravenous; details: in vivo
[4] = Cmax in Sprague-Dawley rat at 5 mg/kg, iv by LC-MS/MS analysis; design: dose 5 mg/kg, route intravenous; details: in vivo; method in brief: as §1
[5] = Volume of distribution in Sprague-Dawley rat at 5 mg/kg, iv by LC-MS/MS analysis; design: dose 5 mg/kg, route intravenous; details: in vivo
[6] = AUC(0 to last) in Sprague-Dawley rat at 5 mg/kg, iv by LC-MS/MS analysis; design: time 0 - last, dose 5 mg/kg, route intravenous; details: plasma; method in brief: as §1
[7] = Clearance in Sprague-Dawley rat at 5 mg/kg, iv by LC-MS/MS analysis; design: dose 5 mg/kg, route intravenous; details: in vivo; method in brief: as §1

AUC(0-inf) [1]: 3540 µg·h/mL
half-life [2]: 4.21 days
Tmax [3]: 6.6 min
Cmax [4]: 104 µg/mL
Vd [5]: 209 L/kg
AUC(0-t) [6]: 2490 µg·h/mL
clearance [7]: 1.5 mL/h/kg
SMILES: O=C(O)c1cccc(-c2cccc(CCSSCCc3cccc(-c4cccc(C(=O)O)c4)c3C(=O)O)c2C(=O)O)c1

— ChEMBL document CHEMBL3526151, “Reversible disulfide formation of the glutamate carboxypeptidase II inhibitor E2072 results in prolonged systemic exposures in vivo” (Drug Metab Dispos, 2012)
